Reference: paper PMC3587690 (Bioorganic & medicinal chemistry, 2012)

How the values were obtained:
[1] = system: VEGF; test: VEGF ELISA assay of A549 culture media; assay type: cell-based; conditions: A549 cells, 24 h
Method in brief: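 A549 cells were treated in duplicate with the indicated test compound concentrations for 24 h. VEGF in the culture medium was measured by ELISA and normalised to medium protein concentration. One-way ANOVA was used.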

[2] = system: human foreskin fibroblast (HFF) cells; test: HFF growth inhibition, trypan blue exclusion assay; assay type: cell-based; conditions: 48 h
Method in brief: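 HFF cells were maintained in DMEM with 10% FBS and penicillin/streptomycin at 37 °C under 5% CO2. Cells were treated with increasing test compound concentrations in triplicate for 48 h, and live cells were counted by trypan blue exclusion.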

[3] = system: MCF-7 cells expressing VP16-CREB; test: MTT assay in MCF-7 cells expressing VP16-CREB versus parental MCF-7; assay type: cell-based; conditions: 48 h
Method in brief: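 MCF-7 cells were lipofected with a plasmid encoding Flag-tagged VP16-CREB. From 2 days post-transfection they were selected in 2 mg/mL G418 until a stable colony formed, and expression was checked by anti-FLAG blot. The stable line and parental MCF-7 were treated in triplicate for 48 h, and live cells were quantified by MTT. Student's t-test was used.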

[4] = system: Bcl-2; test: Western blot of Bcl-2 in A549 cells; assay type: cell-based; conditions: increasing concentrations, 48 h
Method in brief: (§1)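 Exponentially growing A549 cells were treated with different test compound concentrations for 48 h and washed twice in cold PBS (pH 7.4). They were lysed in NP-40 buffer (50 mM Tris-HCl pH 8.0, 5 mM EDTA, 150 mM NaCl, 1 mM DTT, 0.5% NP-40) containing 8 M urea. Equal protein was run on 10% SDS-PAGE, transferred to PVDF and probed with specific antibodies, using GAPDH as the loading control.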

[5] = system: poly (ADP-ribose) polymerase (PARP); test: Western blot of PARP cleavage in A549 cells; assay type: cell-based; conditions: 48 h
Method in brief: as §1

[6] = system: p53-mediated gene transcription; test: p53 transcription reporter assay; assay type: cell-based; conditions: transcription reporter assay (Fig. S2)
[7] = system: VEGF; test: qRT-PCR of VEGF transcript in A549 cells; assay type: cell-based; conditions: 4 h
Method in brief: (§2)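 Exponentially growing A549 cells were treated in duplicate for 4 h. Total RNA was extracted and DNase-treated at 37 °C for 30 min, then cDNA was made with random primers. Transcripts were quantified by SYBR Green qPCR, normalised to HPRT, using the 2−ΔΔCt method. One-way ANOVA was used.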

[8] = system: A549 cells; test: Annexin-V/PI flow cytometry apoptosis assay; assay type: cell-based; conditions: 10 µM, 48 h, vehicle […]
[9] = system: A549, MCF-7, MDA-MB-231 and MDA-MB-468; test: MTT growth inhibition, average of four cancer cell lines; assay type: cell-based; conditions: read-out: GI50 Average
Method in brief: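 Each of the four lines, grown in DMEM with 10% FBS at 37 °C and 5% CO2, was incubated with the test compound for 72 h, and growth was read by MTT absorbance at 570 nm. Percent growth was 100 × (treated − time-0)/(medium control − time-0). GI50 came from non-linear regression of the growth–concentration curve, and the four mean GI50s were averaged. Single experiments were run in duplicate where no SD is given.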

[10] = system: NCI-60 cancer cell panel; test: NCI-60 cancer cell panel; assay type: cell-based; conditions: Fig. S1
[11] = system: VP16-CREB-mediated gene transcription; conditions: cited from earlier work
[12] = system: p21; test: qRT-PCR of p21 transcript in A549 cells; assay type: cell-based; conditions: 4 h
Method in brief: as §2

[13] = system: normal human mammary epithelial cells (HMEC); test: HMEC growth inhibition, trypan blue exclusion assay; assay type: cell-based; conditions: 10 µM and lower, 48 h
Method in brief: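 Proliferating normal HMEC were cultured routinely in MEGM complete medium with penicillin/streptomycin at 37 °C under 5% CO2. On the day of treatment the medium was changed to DMEM with 10% FBS. Cells were exposed to various test compound concentrations in triplicate for 48 h, then live cells were counted by trypan blue exclusion. One-way ANOVA was used.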

[14] = system: Bcl-2; test: qRT-PCR of bcl-2 transcript in A549 cells; assay type: cell-based; conditions: 4 h
Method in brief: as §2

[15] = system: p21; test: Western blot of p21 in A549 cells; assay type: cell-based; conditions: all concentrations tested, 48 h
Method in brief: as §1

[16] = target: KIX–KID interaction (Homo sapiens, UniProt Q92793); conditions: cited from earlier work
[17] = system: CREB-mediated gene transcription in HEK 293T cells; conditions: cited from earlier work

Chain of KIX–KID interaction (Q92793 587-666 limits assumed): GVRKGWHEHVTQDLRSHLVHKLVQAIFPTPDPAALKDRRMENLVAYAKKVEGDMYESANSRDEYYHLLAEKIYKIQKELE

O=C(Nc1ccc(Cl)cc1)c1cc2ccccc2cc1O [Compound 1a, naphthol AS-E]
expression of VEGF in culture media [1]: down-regulated | toxicity to HFF cells (number of live cells) [2]: did not observe significant toxicity | sensitivity of MCF-7 cells expressing VP16-CREB compared to parental MCF-7 cells [3]: more resistant | expression level of Bcl-2 protein [4]: decreased | cleavage of PARP [5]: observed | inhibition of p53-mediated gene transcription [6]: not inhibited | transcript level of VEGF [7]: decreased | cells undergoing apoptosis (annexin+/PI−) [8]: Up to 19.4% | GI50 [9]: 2.38 µM | growth inhibition in NCI-60 panel [10]: inhibited the growth of most of the cancer cells | inhibition of VP16-CREB-mediated gene transcription [11]: did not inhibit | transcript level of p21 [12]: essentially unchanged | toxicity to HMEC (number of live cells) [13]: little or no toxicity | transcript level of bcl-2 [14]: decreased | expression of p21 protein [15]: unchanged

O=C(Nc1cccc(Cl)c1)c1cc2ccccc2cc1O [Compound 1b, N-(3-Chlorophenyl)-3-hydroxy-2-naphthamide]
GI50 [9]: 3.4 µM

O=C(Nc1ccccc1Cl)c1cc2ccccc2cc1O [Compound 1c, N-(2-Chlorophenyl)-3-hydroxy-2-naphthamide]
GI50 [9]: 7.73 µM

O=C(Nc1ccc(F)cc1)c1cc2ccccc2cc1O [Compound 1d, N-(4-Fluorophenyl)-3-hydroxy-2-naphthamide]
GI50 [9]: 6.29 µM

O=C(Nc1ccc(Br)cc1)c1cc2ccccc2cc1O [Compound 1e, N-(4-Bromophenyl)-3-hydroxy-2-naphthamide]
GI50 [9]: 5.59 µM

O=C(Nc1ccc(I)cc1)c1cc2ccccc2cc1O [Compound 1f, 3-Hydroxy-N-(4-iodophenyl)-2-naphthamide]
GI50 [9]: 6.52 µM

Nc1ccc(NC(=O)c2cc3ccccc3cc2O)cc1 [Compound 1g, N-(4-Aminophenyl)-3-hydroxy-2-naphthamide]
GI50 [9]: > 59.1 µM

O=C(Nc1ccc(O)cc1)c1cc2ccccc2cc1O [Compound 1h, 3-Hydroxy-N-(4-hydroxyphenyl)-2-naphthamide]
GI50 [9]: > 50.8 µM

O=C(Nc1ccc(C(F)(F)F)cc1)c1cc2ccccc2cc1O [Compound 1i, 3-Hydroxy-N-(4-trifluoromethylphenyl)-2-naphthamide]
GI50 [9]: 33.8 µM

COc1ccc(NC(=O)c2cc3ccccc3cc2O)cc1 [Compound 1j, 3-Hydroxy-N-(4-methoxyphenyl)-2-naphthamide]
GI50 [9]: 61.7 µM

O=C(Nc1ccc(F)c(F)c1)c1cc2ccccc2cc1O [Compound 1k, N-(3,4-Difluorophenyl)-3-hydroxy-2-naphthamide]
GI50 [9]: 5.35 µM

O=C(Nc1ccc(F)c(Cl)c1)c1cc2ccccc2cc1O [Compound 1l, N-(3-Chloro-4-fluorophenyl)-3-hydroxy-2-naphthamide]
GI50 [9]: 3.39 µM

O=C(Nc1ccccn1)c1cc2ccccc2cc1O [Compound 10a, 3-Hydroxy-N-(pyridin-2-yl)-2-naphthamide]
GI50 [9]: 33 µM

O=C(Nc1ccncc1)c1cc2ccccc2cc1O [Compound 10b, 3-Hydroxy-N-(pyridin-4-yl)-2-naphthamide]
GI50 [9]: 34.9 µM

O=C(Nc1cnccn1)c1cc2ccccc2cc1O [Compound 10c, 3-Hydroxy-N-(pyrazin-2-yl)-2-naphthamide]
GI50 [9]: > 47.2 µM

CN(C(=O)c1cc2ccccc2cc1O)c1ccc(Cl)cc1 [Compound 11]
sensitivity of MCF-7 cells expressing VP16-CREB compared to parental MCF-7 cells [3]: equally effective | inhibition of KIX–KID interaction [16]: did not inhibit | inhibition of CREB's activity [17]: did not inhibit
